Reference: ChEMBL document CHEMBL4346672, “Antimicrobial and KPC/AmpC inhibitory activity of functionalized benzosiloxaboroles” (Eur J Med Chem, 2019)
≈ marks a conversion by molar mass, not a printed value.

Test system: not listed separately
Test: Dissociation constant, pKa2 of compound in 0.1 M NaOH by potentiometric analysis
Format: physicochemical
Details: not given

| Compound | pKa |
| --- | --- |
| C[Si]1(C)OB(O)c2c(F)c3c(c(F)c21)B(O)OC3 | 7.8 |

Test system: Klebsiella pneumoniae
Test: Inhibition of beta lactamase CMY-2 in Klebsiella pneumoniae 78 assessed as potentiation of ceftazidime-induced antibacterial activity by measuring ceftazidime MIC at 16 mg/L incubated for 18 hrs by broth dilution method (reference value: >[…] mg/L)
Details: not given

| Compound | MIC [µg/mL] |
| --- | --- |
| C[Si]1(C)OB(O)c2ccc(F)c(F)c21 | 64 |
| C[Si]1(C)OB(O)c2c(F)c3c(c(F)c21)B(O)OC3 | > 64 |

Test system: not listed separately
Test: Cytotoxicity against human MRC5 cells assessed as cell viability at 4 ug/ml incubated for 72 hrs by MTT assay
Format: cell-based
Details: read-out: Activity
Method in brief: (§1)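 MRC-5 pd30 human fibroblasts grown in MEM with 10% FBS, 2 mM L-glutamine, penicillin/streptomycin and 1% non-essential amino acids at 37 °C, 5% CO2. Exponentially growing cells trypsinized and seeded at 8×10^3 cells/well, then dosed 18 h later with 2-fold dilutions (0.5% DMSO final) for 72 h. MTT (1 mg/ml final) added for 1 h at 37 °C, formazan dissolved in DMSO, OD read at 570 nm. Four replicates, expressed as % viable versus control.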

| Compound | viability at 72 h, 4 ug/ml [%] |
| --- | --- |
| C[Si]1(C)OB(O)c2ccc(F)c(F)c21 | 111 |

Test system: not listed separately
Test: Cytotoxicity against human MRC5 cells assessed as cell viability at 1 ug/ml incubated for 72 hrs by MTT assay
Format: cell-based
Details: read-out: Activity
Method in brief: as §1

| Compound | viability at 72 h, 1 ug/ml [%] |
| --- | --- |
| C[Si]1(C)OB(O)c2ccc(F)c(F)c21 | 114 |

Test system: Klebsiella pneumoniae
Test: Inhibition of beta lactamase KPC-3 in Klebsiella pneumoniae 83 assessed as potentiation of meropenem-induced antibacterial activity by measuring meropenem MIC at 16 mg/L incubated for 18 hrs by broth dilution method (reference value: […] mg/L)
Details: not given

| Compound | MIC [µg/mL] |
| --- | --- |
| C[Si]1(C)OB(O)c2ccc(F)c(F)c21 | 32 |
| C[Si]1(C)OB(O)c2c(F)c3c(c(F)c21)B(O)OC3 | 32 |

Test system: Acinetobacter baumannii
Test: Inhibition of beta lactamase OXA-24 in Acinetobacter baumannii 181 assessed as potentiation of ceftazidime-induced antibacterial activity by measuring ceftazidime MIC at 16 mg/L incubated for 18 hrs by broth dilution method (reference value: >[…] mg/L)
Details: not given

| Compound | MIC [µg/mL] |
| --- | --- |
| C[Si]1(C)OB(O)c2ccc(F)c(F)c21 | > 64 |
| C[Si]1(C)OB(O)c2c(F)c3c(c(F)c21)B(O)OC3 | > 64 |

Target: Class A carbapenemase KPC-2 (Escherichia coli) (UniProt A8DS27)
Test: Inhibition of beta lactamase KPC-2 in Escherichia coli 76 assessed as potentiation of meropenem-induced antibacterial activity by measuring meropenem MIC at 16 mg/L incubated for 18 hrs by broth dilution method (reference value: >[…] mg/L)
Details: not given

| Compound | MIC [µg/mL] |
| --- | --- |
| C[Si]1(C)OB(O)c2ccc(F)c(F)c21 | > 64 |
| C[Si]1(C)OB(O)c2c(F)c3c(c(F)c21)B(O)OC3 | > 64 |

Test system: Pseudomonas aeruginosa
Test: Inhibition of beta lactamase AmpC in Pseudomonas aeruginosa 700 assessed as potentiation of ceftazidime-induced antibacterial activity by measuring ceftazidime MIC at 16 mg/L incubated for 18 hrs by broth dilution method (reference value: >[…] mg/L)
Details: not given

| Compound | MIC [µg/mL] |
| --- | --- |
| C[Si]1(C)OB(O)c2ccc(F)c(F)c21 | > 64 |
| C[Si]1(C)OB(O)c2c(F)c3c(c(F)c21)B(O)OC3 | > 64 |

Test system: Escherichia coli
Test: Inhibition of beta lactamase KPC-3 in Escherichia coli 82 TR assessed as potentiation of meropenem-induced antibacterial activity by measuring meropenem MIC at 16 mg/L incubated for 18 hrs by broth dilution method (reference value: 2 mg/L)
Details: not given

| Compound | MIC [µg/mL] |
| --- | --- |
| C[Si]1(C)OB(O)c2ccc(F)c(F)c21 | 2 |
| C[Si]1(C)OB(O)c2c(F)c3c(c(F)c21)B(O)OC3 | 2 |

Test system: Klebsiella pneumoniae ATCC BAA-1705
Test: Inhibition of beta lactamase KPC-2 in Klebsiella pneumoniae ATCC BAA 1705 assessed as potentiation of ceftazidime-induced antibacterial activity by measuring ceftazidime MIC at 16 mg/L incubated for 18 hrs by broth dilution method
Details: not given

| Compound | MIC [µg/mL] |
| --- | --- |
| C[Si]1(C)OB(O)c2ccc(F)c(F)c21 | 64 |
| C[Si]1(C)OB(O)c2c(F)c3c(c(F)c21)B(O)OC3 | 64 |

Test system: Klebsiella pneumoniae
Test: Inhibition of beta lactamase SHV-12 in Klebsiella pneumoniae ATCC 700603 assessed as potentiation of ceftazidime-induced antibacterial activity by measuring ceftazidime MIC at 16 mg/L incubated for 18 hrs by broth dilution method (reference value: […] mg/L)
Details: not given

| Compound | MIC [µg/mL] |
| --- | --- |
| C[Si]1(C)OB(O)c2ccc(F)c(F)c21 | 32 |
| C[Si]1(C)OB(O)c2c(F)c3c(c(F)c21)B(O)OC3 | 64 |

Test system: Escherichia coli
Test: Inhibition of beta lactamase CMY-2 in Escherichia coli 77 assessed as potentiation of ceftazidime-induced antibacterial activity by measuring ceftazidime MIC at 16 mg/L incubated for 18 hrs by broth dilution method (reference value: […] mg/L)
Details: not given

| Compound | MIC [µg/mL] |
| --- | --- |
| C[Si]1(C)OB(O)c2ccc(F)c(F)c21 | 16 |
| C[Si]1(C)OB(O)c2c(F)c3c(c(F)c21)B(O)OC3 | 32 |

Test system: Pseudomonas aeruginosa
Test: Inhibition of beta lactamase OXA-15 in Pseudomonas aeruginosa 852 assessed as potentiation of ceftazidime-induced antibacterial activity by measuring ceftazidime MIC at 16 mg/L incubated for 18 hrs by broth dilution method (reference value: >[…] mg/L)
Details: not given

| Compound | MIC [µg/mL] |
| --- | --- |
| C[Si]1(C)OB(O)c2ccc(F)c(F)c21 | > 64 |
| C[Si]1(C)OB(O)c2c(F)c3c(c(F)c21)B(O)OC3 | > 64 |

Test system: Klebsiella pneumoniae
Test: Inhibition of beta lactamase KPC-3 in Klebsiella pneumoniae 83 assessed as potentiation of ceftazidime-induced antibacterial activity by measuring ceftazidime MIC at 16 mg/L incubated for 18 hrs by broth dilution method (reference value: >[…] mg/L)
Details: not given

| Compound | MIC [µg/mL] |
| --- | --- |
| C[Si]1(C)OB(O)c2ccc(F)c(F)c21 | > 64 |
| C[Si]1(C)OB(O)c2c(F)c3c(c(F)c21)B(O)OC3 | 64 |

Test system: not listed separately
Test: Cytotoxicity against human MRC5 cells assessed as cell viability at 16 ug/ml incubated for 72 hrs by MTT assay
Format: cell-based
Details: read-out: Activity
Method in brief: as §1

| Compound | viability at 72 h, 16 ug/ml [%] |
| --- | --- |
| C[Si]1(C)OB(O)c2ccc(F)c(F)c21 | 99 |

Test system: not listed separately
Test: Cytotoxicity against human MRC5 cells assessed as cell viability at 0.5 ug/ml incubated for 72 hrs by MTT assay
Format: cell-based
Details: read-out: Activity
Method in brief: as §1

| Compound | viability at 72 h, 0.5 ug/ml [%] |
| --- | --- |
| C[Si]1(C)OB(O)c2ccc(F)c(F)c21 | 108 |

Test system: Klebsiella pneumoniae
Test: Inhibition of beta lactamase KPC-3 in Klebsiella pneumoniae 81 assessed as potentiation of meropenem-induced antibacterial activity by measuring meropenem MIC at 16 mg/L incubated for 18 hrs by broth dilution method (reference value: […] mg/L)
Details: not given

| Compound | MIC [µg/mL] |
| --- | --- |
| C[Si]1(C)OB(O)c2ccc(F)c(F)c21 | 8 |
| C[Si]1(C)OB(O)c2c(F)c3c(c(F)c21)B(O)OC3 | 16 |

Test system: Escherichia coli
Test: Inhibition of beta lactamase CMY-2 in Escherichia coli 77 assessed as potentiation of ceftazidime-induced antibacterial activity by measuring diameter of zone inhibition at 0.3 mg incubated for 18 hrs in presence of 30 ug ceftazidime by CLSI disc diffusion method (Rvb=13 mm)
Details: not given
Method in brief: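 AmpC combination disc test on Mueller-Hinton agar, following EUCAST guidance and Yagi et al. Inhibition zones were compared between a CAZ-30 disc and a ceftazidime disc plus agent or PBA, each at 0.3 mg per disc. Plates were incubated at 35 °C for 18 h. A zone difference of at least 5 mm was counted as inhibition.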

| Compound | inhibition zone (IZ) [mm] |
| --- | --- |
| C[Si]1(C)OB(O)c2ccc(F)c(F)c21 | 22 |
| C[Si]1(C)OB(O)c2c(F)c3c(c(F)c21)B(O)OC3 | 20 |

Test system: Stenotrophomonas maltophilia
Test: Bactericidal activity against Stenotrophomonas maltophilia ATCC 13637 measured after 18 hrs by CLSI broth dilution method
Format: functional
Details: ATCC 13637, 18 h
Method in brief: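 Strains stored at -80 °C and subcultured twice on tryptic soy agar before testing. Compounds dissolved in DMSO. […] MBC then determined per CLSI recommendations.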

| Compound | MBC [µg/mL] |
| --- | --- |
| C[Si]1(C)OB(O)c2ccc(F)c(F)c21 | 400 (≈ 1870 µM) |
| C[Si]1(C)OB(O)c2c(F)c3c(c(F)c21)B(O)OC3 | 400 (≈ 1480 µM) |

Test system: Klebsiella pneumoniae
Test: Inhibition of beta lactamase KPC-2 in Klebsiella pneumoniae 75 assessed as potentiation of ceftazidime-induced antibacterial activity by measuring ceftazidime MIC at 16 mg/L incubated for 18 hrs by broth dilution method (reference value: […] mg/L)
Details: not given

| Compound | MIC [µg/mL] |
| --- | --- |
| C[Si]1(C)OB(O)c2ccc(F)c(F)c21 | > 64 |
| C[Si]1(C)OB(O)c2c(F)c3c(c(F)c21)B(O)OC3 | 64 |

Test system: Acinetobacter baumannii
Test: Inhibition of beta lactamase OXA-24 in Acinetobacter baumannii 181 assessed as potentiation of meropenem-induced antibacterial activity by measuring meropenem MIC at 16 mg/L incubated for 18 hrs by broth dilution method (reference value: […] mg/L)
Details: not given

| Compound | MIC [µg/mL] |
| --- | --- |
| C[Si]1(C)OB(O)c2ccc(F)c(F)c21 | > 64 |
| C[Si]1(C)OB(O)c2c(F)c3c(c(F)c21)B(O)OC3 | > 64 |

Test system: not listed separately
Test: Cytotoxicity against human MRC5 cells assessed as cell viability at 32 ug/ml incubated for 72 hrs by MTT assay
Format: cell-based
Details: read-out: Activity
Method in brief: as §1

| Compound | viability at 72 h, 32 ug/ml [%] |
| --- | --- |
| C[Si]1(C)OB(O)c2ccc(F)c(F)c21 | 74 |

Test system: not listed separately
Test: Cytotoxicity against human MRC5 cells assessed as cell viability at 2 ug/ml incubated for 72 hrs by MTT assay
Format: cell-based
Details: read-out: Activity
Method in brief: as §1

| Compound | viability at 72 h, 2 ug/ml [%] |
| --- | --- |
| C[Si]1(C)OB(O)c2ccc(F)c(F)c21 | 113 |

Test system: Klebsiella pneumoniae 700603
Test: (§2) Inhibition of extended-spectrum beta lactamase in Klebsiella pneumoniae ATCC 700603 assessed as potentiation of cefotaxime-induced antibacterial activity by measuring diameter of zone inhibition at 0.3 mg incubated for 18 hrs in presence of 10 ug cefotaxime by CLSI disc diffusion method (Rvb=19 mm)
Details: not given
Method in brief: (§3)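 EUCAST ESBL combination disc test on Mueller-Hinton agar. Zones were compared between a ceftazidime or cefotaxime disc alone and the same disc plus agent at 0.3 mg per disc. Clavulanic acid discs at 0.01 mg per disc served as reference. Plates were incubated at 35 °C for 18 h. A difference of at least 5 mm was counted as inhibition.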

| Compound | inhibition zone (IZ) [mm] |
| --- | --- |
| C[Si]1(C)OB(O)c2ccc(F)c(F)c21 | 19 |
| C[Si]1(C)OB(O)c2c(F)c3c(c(F)c21)B(O)OC3 | 19 |

Test system: Klebsiella pneumoniae 700603
Test: as §2, with “ceftazidime-induced” for “cefotaxime-induced”, “ceftazidime” for “cefotaxime”, “(Rvb=13” for “(Rvb=19”
Details: not given
Method in brief: as §3

| Compound | inhibition zone (IZ) [mm] |
| --- | --- |
| C[Si]1(C)OB(O)c2ccc(F)c(F)c21 | 13 |
| C[Si]1(C)OB(O)c2c(F)c3c(c(F)c21)B(O)OC3 | 13 |
